High-throughput results (PubChem BioAssay)
Shown are actives, neighbours in structure and some others; about 3.7% of the full set was active somewhere.
B2AR ag – human beta-2 adrenergic receptor agonism by FAP | response, % (test concentration not listed) | AID 504454 | 340,000 compounds, 0.43% hits | P07550 | Am2.2-beta2AR cells, FAP receptor internalization, flow cytometry;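 active means response above a set limit, near 3 SD of response in nonfluorescent compounds, cut at about 42% in these data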
MDM2 E3 inh – blocks human Mdm2 ubiquitin ligase activity | cell-based MDM2 ubiquitination luciferase reporter, 2 h; 0 = plate control, 100 = twice control, blank-subtracted | signal enhancement, % at 5 µM | 210,000 compounds, 0.11% hits | Q00987;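 active means signal enhancement of 30% or more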;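 further: luminescence tracks abundance of the self-degrading MDM2-luciferase fusion protein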
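system = mammalian cells stably expressing self-ubiquitinating, self-degrading MDM2 E3–luciferase fusion | quantity = 2000 cells per well seeded | incubation = 4 h cell settling then 2 h compound exposure, 37 °C | signal = SteadyLite luminescence, 15 min reagent step | benchmarks = plate control and blank wells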
Dynein transport – blocks dynein driven cargo transport along microtubules. 3617.4 mouse cells, GR-EGFP nuclear translocation imaging; test concentration mostly 20 µM; stimulated with dexamethasone, 1 µM; hits give low values. z-score, hits read low. 220,000 compounds, 0.47% hits. AID 1381;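 active means plate z-score of nuclear minus cytoplasmic receptor signal below a set negative limit, without overly bright fluorescence or cell loss, cut at about -3.5 in these data, passing the limit was not always enough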;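 further: z-score of nuclear minus cytoplasmic ring GR-EGFP intensity difference per well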
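Buffer or medium: tet-free, stripped-serum medium; Also added: dexamethasone, 1.0 µM final; Technique: high-content fluorescence imaging after fixation; Times: 48 h induction, 1 h compound, 30 min dex at 37 °C; Read-out: per-cell GR-EGFP intensity, nucleus versus surrounding cytoplasmic ring, well-averaged.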
UPR XBP1 act – activators of adaptive arm of unfolded protein response (XBP1). CHO-XBP1 luciferase reporter, IRE1-XBP1 UPR activation, luminescence; percent of tunicamycin response, DMSO as zero. AID 463104. activation, % at 20 µM. 330,000 compounds, 0.33% hits;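 active means versus positive control, 20 µM dose yields 30% or more activation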;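 further: 100% = tunicamycin at 10 µg/mL and 0% = DMSO only wells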
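Assay system: IRE1-XBP1 luciferase reporter CHO line. Input: 1000 cells/well. Buffer or medium: F12 with 10% serum. Doses: 20 µM, 1% DMSO. Times: overnight seeding at 37 °C, 6 h compound treatment at 37 °C. Technique: Steady-Glo luciferase glow luminescence, 10 min after reagent addition.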
Mdm2 MdmX PPI – human Mdm2/MdmX binding inhibition | O15151+Q00987 | SaOS-2 split-luciferase Mdm2/MdmX complementation, luminescence | inhibition, % at 8 µM | 330,000 compounds, 3% hits | AID 485346;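 active means inhibition of at least 50% at 8 µM in the primary screen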
UPR CHOP act – activators of apoptotic arm of unfolded protein response (CHOP); activation, % at 10 µM; CHO-CHOP luciferase reporter, UPR activation, luminescence; percent of tunicamycin response over DMSO baseline; AID 449763; 330,000 compounds, 0.34% hits;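 active means at 10 µM dose, activation of 40% or more, normalized to positive control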;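 further: 100% = tunicamycin at 10 µg/mL and 0% = DMSO alone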
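Test system: CHO CHOP reporter cells. Input: 500 CHO-CHOP cells per well. Medium: F12 with 10% FBS. Technique: luciferase luminescence. Measure: percent activation relative to tunicamycin control. Dosing: 10 µM compound, 0.5% DMSO. Timing: 16-18 h cell attachment, then 6 h compound exposure, 37 °C.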
Mdm2-MdmX conf – human Mdm2/MdmX binding inhibition, confirmed; shares compounds with Mdm2 MdmX PPI; luminescent assay; inhibition, % at 8 µM; 10,000 compounds, 55% hits; in the data active means inhibition above about 40%
FLuc counter – counter-screen for Mdm2/MdmX inhibitors: full-length luciferase; SaOS-2 full-length luciferase counterscreen, luminescence; inhibition, % at 8 µM; AID 504607; 6,200 compounds, 77% hits; shares compounds with Mdm2 MdmX PPI;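 active means mean inhibition at 8 µM reaching about 37%, which flags the compound as non-specific, limit read from the data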;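 further: p53-null SaOS-2 cells with luciferase driven by a doxycycline-inducible promoter; compound on cells about two nights before reading with doxycycline added after day one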
Starred values were filed as active, the others as inactive; x = not tested or not shown.

SMILES	B2AR ag	MDM2 E3 inh	Dynein transport	UPR XBP1 act	Mdm2 MdmX PPI	UPR CHOP act	Mdm2-MdmX conf	FLuc counter
Cc1cc(C)c(S(=O)(=O)N(C)CC(=O)NCCCn2ccnc2)c(C)c1	-1	x	x	2	8	2	x	x
COc1ccc(Cn2c(C)c(C)c(C#N)c2NC(=O)Nc2cccc(C)c2)cc1	-3	-21	-0.65	-2	54*	2	7	x
Cc1ccc(NC(=O)/C(=C/c2cccc([N+](=O)[O-])c2)NC(=O)C2CCCCC2)c(C)c1	6	-17	-0.35	16	88*	13	-15	x
CC(Sc1nn(-c2ccccc2)c(=S)s1)C(=O)NCC1CCCO1 (stereo unspecified)	-4	x	x	1	-4	-1	x	x
COC(=O)C1=C(C)NC(C)=C(C(=O)O[C@@H]2CCCN(Cc3ccccc3)C2)[C@@H]1c1cccc([N+](=O)[O-])c1	1	x	x	-6	54*	7	20	x
O=C(OCC(=O)N1CCCc2ccccc21)c1c(F)cccc1F	-2	x	x	4	2	3	x	x
COC(=O)[C@@]1(Cc2ccccc2)[C@H]2C(=O)N(Cc3ccccc3)C(=O)[C@H]2[C@H]2CN=C(SCC(=O)c3ccccc3)N21	2	x	x	3	54*	4	55*	50*
Nc1nc2ccccc2n1/N=C/c1ccc([N+](=O)[O-])s1	7	-23	-1.6	-1	56*	3	47*	48*
Cc1ccc(NC(=O)CCCN2C(=O)/C(=C/C=C/c3ccccc3)SC2=S)cc1	5	x	1.2	0	57*	0	41*	47*
CCc1cc2ccc(OC)cc2nc1SCC(=O)Nc1cc(C)on1	4	-6	3.7	11	50*	1	32	x
S=C(NCc1ccc2[nH]c3c(c2c1)CCCC3)Nc1ccccc1	-5	x	-0.96	-3	70*	-3	15	x
C=CC[C@@H](CC(=O)N(CCO)Cc1ccccc1)C(=O)N[C@H](C)COC(=O)[C@@H](CC=C)Cc1ccc(F)cc1	-1	x	x	1	20	0	x	x
COc1ccc(NC(=O)c2nnn(CC(=O)Nc3ccc4c(c3)OCO4)c2N)c(OC)c1	3	x	x	0	52*	5	-16	x
CCOC(=O)c1c(C)[nH]c(C)c1C(=O)COC(=O)/C=C/c1cccc(F)c1	-7	-20	1.9	x	x	x	x	x
CC(C)C(NC(=O)c1ccc(Cl)c([N+](=O)[O-])c1)C(=O)NCc1ccccn1 (stereo unspecified)	2	x	x	-1	7	1	x	x
CCOC(=O)c1cnc(Nc2nc3ccccc3o2)nc1CN1CCN(c2ccccc2)CC1	x	x	-0.91	x	x	x	x	x
CCN(CC)c1ncnc2ccc(Br)cc12	3	-18	0.38	1	58*	2	52*	38*
Cc1ccc(Cl)cc1N1CCN(Cc2nc3c(c(=O)[nH]c(=O)n3C)n2Cc2ccccc2F)CC1	2	x	x	4	51*	2	35	77*
O=C(Oc1ccnc2cc(Cl)ccc12)N1CCCCCC1	-7	-13	1.7	-1	67*	-1	39	30
COc1ccc2nc(NC(=O)C3CCCN(S(=O)(=O)c4cccs4)C3)sc2c1 (stereo unspecified)	14	-12	4.1	-4	36	-1	x	x
O=C(NC(NC(=S)Nc1ccccc1)C(Cl)(Cl)Cl)c1cccc(Cl)c1 (stereo unspecified)	2	2	2.6	0	93*	14	46*	66*
Cc1ccc(-c2[nH]c3cc(C(=O)NCCCn4ccnc4)ccc3c(=O)c2O)cc1	-5	-8	0.03	-2	15	0	x	x
Cc1nc(Nc2cnc(/C=C/c3cc(C(=O)Nc4cccc(C(F)(F)F)c4)ccc3C)cn2)cc(N2CCNCC2)n1	x	x	x	-2	90*	4	52*	49*
COc1ccc(S(=O)(=O)N2c3ccccc3OCC2c2ccccc2)cc1 (stereo unspecified)	12	-12	x	3	51*	1	72*	48*
COc1ccc(Cl)cc1NC(=O)c1nnn(CC(=O)Nc2ccc3c(c2)OCO3)c1N	-11	x	x	-2	93*	1	53*	17
SMILES	B2AR ag	MDM2 E3 inh	Dynein transport	UPR XBP1 act	Mdm2 MdmX PPI	UPR CHOP act	Mdm2-MdmX conf	FLuc counter
Cn1c(=O)c(C#N)c(-c2ccc(F)cc2)c2cc(C(=O)c3cc(Cl)cc(Cl)c3O)cnc21	24	-7	-0.81	-1	83*	1	87*	30
COc1cc2oc(-c3ccc(O)cc3)cc(=O)c2c(OC)c1O	4	x	1.7	3	51*	1	17	x
Nc1ccc(C(=O)OCCc2ccccc2)cc1	-5	x	x	-2	-170	-1	x	x
COCCNC(=S)N/N=C1\CC(C)CC(C)(C)C1 (stereo unspecified)	-3	7	-0.38	1	-5	3	x	x
CCOc1ccc(NC(=O)CN(C)C(=O)c2cn(-c3ccc(F)cc3)nc2-c2cccc(OC)c2)cc1OCC	3	x	x	-4	24	4	x	x
COc1ccc(Br)cc1CN1CCN(Cc2c[nH]c3ccccc23)CC1	25	x	x	-3	69*	1	39	83*
O=C(NCCN1CCOCC1)/C(=C/c1ccco1)NC(=O)c1ccccc1	-4	x	x	-3	-44	0	x	x
CC1CCN(CC(=O)n2c3c(c4ccccc42)CCCC3)CC1	2	-2	1.9	0	10	0	x	x
O=C1OC(c2ccc(F)cc2)=C/C1=C\c1ccc([N+](=O)[O-])o1	x	22	-2.5	3	74*	6	26	x
CC(C)(C)n1nnnc1C(c1ccccn1)N(Cc1ccccc1)Cc1ccc(Cl)cc1 (stereo unspecified)	11	-17	-0.75	2	60*	1	8	x
COc1cccc(CCN2CCC(CNS(=O)(=O)c3cc(-c4cc(C)no4)ccc3C)CC2)c1	9	x	x	2	55*	3	50*	67*
COc1ccc(C(=O)/C(=C\c2ccco2)N2C=CC=CC2=C(C#N)C#N)cc1	60*	-15	0.1	-5	100*	-10	99*	51*
CCN(CC(=O)Nc1c(F)cccc1F)C(=O)c1ccc2c(c1)S(=O)(=O)N=C1CCCCCN12	-12	x	x	-3	5	-2	x	x
CCOC(=O)c1c(C)nc2sc(C(=O)Nc3ccc(OC)cc3)c(N)c2c1-c1ccc(OC)cc1	2	-2	-0.7	0	58*	1	56*	53*
CCCCCn1c(=O)[nH]c2cc(C(=O)O)ccc2c1=O	8	-9	-0.42	0	4	0	x	x
O=C(Cc1ccc(F)cc1)N[C@@H]1c2ccccc2CC[C@@H]1OCc1ccccc1	-2	x	x	1	49	2	x	x
O=C(Nc1cc([N+](=O)[O-])ccc1Cl)c1ccc2c(c1)OCO2	16	11	-1.2	0	74*	2	16	x
